Experimental data from ChEMBL document CHEMBL4346684, “Synthesis and structure-bactericidal activity relationships of non-ketolides: 9-Oxime clarithromycin 11,12-cyclic carbonate featured with three-to eight-atom-length spacers at 3-OH” (Eur J Med Chem, 2019).
Values after ≈ are worked out from the molar mass of the structure shown.

Columns and labels:
Format in all cases: functional
Haemophilus influenzae [1] = test: Antimicrobial activity against azithromycin-susceptible Haemophilus influenzae ATCC 49247 incubated in HTM broth medium for 20 to 24 hrs by two-fold microbroth dilution method
Streptococcus pyogenes [2] = test: Antimicrobial activity against constitutively erythromycin resistant Streptococcus pyogenes A2 expressing c-erm incubated in CAMHB medium for 20 to 24 hrs by two-fold microbroth dilution method
In short: (§1)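 Purified fresh Streptococcus isolate at about 5×10^5 CFU/ml final in CAMHB with 5% horse serum, 35 °C for 20–24 h. […] Each run included ATCC strains and reference antibiotics as QC, plus an antibiotic-free growth control.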

Moraxella catarrhalis [3] = test: Antimicrobial activity against erythromycin-susceptible Moraxella catarrhalis 13L332 incubated in CAMHB medium for 20 hrs by two-fold microbroth dilution method; settings: 13L332, 20 h
In short: (§2)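 Clinical isolates and ATCC strains, purified by plate activation and used fresh; inoculum about 5×10^5 CFU/ml final. Grown in CAMHB at 35 °C for 20 h.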

Staphylococcus aureus [4] = test: Antimicrobial activity against inducibly erythromycin-resistant and methicillin resistant Staphylococcus aureus PU32 expressing i-ermA incubated in CAMHB medium for 20 hrs by two-fold microbroth dilution method; settings: PU32, 20 h
In short: (§3)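 Purified fresh Staphylococcus isolate at about 5×10^5 CFU/ml final in CAMHB, 35 °C for 20 h. Each run included ATCC strains and reference antibiotics as QC, plus an antibiotic-free growth control.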

Staphylococcus aureus [5] = test: Antimicrobial activity against inducibly erythromycin resistant Staphylococcus aureus PU64 expressing i-ermA incubated in CAMHB medium for 20 hrs by two-fold microbroth dilution method; settings: PU64, 20 h
In short: (§4)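 Purified fresh Staphylococcus isolate at about 5×10^5 CFU/ml final in CAMHB, 35 °C for 20 h. […] Each run included ATCC strains and reference antibiotics as QC, plus an antibiotic-free growth control.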

Streptococcus pneumoniae [6] = test: Bactericidal activity against mef-encoded erythromycin resistant Streptococcus pneumoniae PU09 assessed as reduction in colony formation incubated in CAMHB medium for 20 to 24 hrs followed by 24 hrs subculturing in the medium without test compound
Streptococcus pneumoniae [7] = test: Ratio of MBC to MIC for mef-encoded erythromycin resistant Streptococcus pneumoniae PU09
Staphylococcus aureus [8] = test: Ratio of MBC to MIC for inducibly erythromycin-resistant and methicillin resistant Staphylococcus aureus PU32 expressing i-ermA
Streptococcus pneumoniae [9] = test: Antimicrobial activity against mef-encoded erythromycin resistant Streptococcus pneumoniae PU09 incubated in CAMHB medium for 20 to 24 hrs by two-fold microbroth dilution method
Staphylococcus aureus [10] = test: Antimicrobial activity against erythromycin-susceptible Staphylococcus aureus ATCC 29213 incubated in CAMHB medium for 20 hrs by two-fold microbroth dilution method; settings: ATCC 29213, 20 h; in short: as §2
Staphylococcus aureus [11] = test: Antimicrobial activity against constitutively erythromycin resistant Staphylococcus aureus PU20 expressing c-ermC incubated in CAMHB medium for 20 hrs by two-fold microbroth dilution method; settings: PU20, 20 h; in short: as §4
Haemophilus influenzae [12] = test: Bactericidal activity against azithromycin-susceptible Haemophilus influenzae ATCC 49247 assessed as reduction in colony formation incubated in HTM broth medium for 20 to 24 hrs followed by 24 hrs subculturing in the medium without test compound
Haemophilus influenzae [13] = test: Ratio of MBC to MIC for azithromycin-susceptible Haemophilus influenzae ATCC 49247
Moraxella catarrhalis [14] = test: Ratio of MBC to MIC for erythromycin-susceptible Moraxella catarrhalis 13L332
Streptococcus pyogenes [15] = test: Ratio of MBC to MIC for inducibly erythromycin resistant Streptococcus pyogenes 01-968 expressing i-ermA
Streptococcus pneumoniae [16] = test: Ratio of MBC to MIC for erythromycin-susceptible Streptococcus pneumoniae ATCC 49619
Streptococcus pneumoniae [17] = test: Bactericidal activity against erythromycin-susceptible Streptococcus pneumoniae ATCC 49619 assessed as reduction in colony formation incubated in CAMHB medium for 20 to 24 hrs followed by 24 hrs subculturing in the medium without test compound
Streptococcus pneumoniae [18] = test: Antimicrobial activity against constitutively erythromycin resistant Streptococcus pneumoniae PU27 expressing c-erm incubated in CAMHB medium for 20 to 24 hrs by two-fold microbroth dilution method; in short: as §1
Staphylococcus aureus [19] = test: Antimicrobial activity against constitutively erythromycin resistant and methicillin resistant Staphylococcus aureus PU20 expressing c-ermC incubated in CAMHB medium for 20 hrs by two-fold microbroth dilution method; settings: PU20, 20 h; in short: as §3
Streptococcus pneumoniae [20] = test: Antimicrobial activity against erythromycin-susceptible Streptococcus pneumoniae ATCC 49619 incubated in CAMHB medium for 20 to 24 hrs by two-fold microbroth dilution method
Staphylococcus aureus [21] = test: Bactericidal activity against constitutively erythromycin resistant and methicillin-resistant Staphylococcus aureus PU20 expressing c-ermC assessed as reduction in colony formation incubated in CAMHB medium for 20 hrs followed by 24 hrs subculturing in the medium without test compound
Streptococcus pyogenes [22] = test: Antimicrobial activity against erythromycin-susceptible Streptococcus pyogenes A3 incubated in CAMHB medium for 20 to 24 hrs by two-fold microbroth dilution method
Staphylococcus aureus [23] = test: Antimicrobial activity against inducibly erythromycin-resistant Staphylococcus aureus PU32 expressing i-ermA incubated in CAMHB medium for 20 hrs by two-fold microbroth dilution method; settings: PU32, 20 h; in short: as §4
Staphylococcus aureus [24] = test: Bactericidal activity against inducibly erythromycin-resistant and methicillin resistant Staphylococcus aureus PU32 expressing i-ermA assessed as reduction in colony formation incubated in CAMHB medium for 20 hrs followed by 24 hrs subculturing in the medium without test compound
Moraxella catarrhalis [25] = test: Bactericidal activity against erythromycin-susceptible Moraxella catarrhalis 13L332 assessed as reduction in colony formation incubated in CAMHB medium for 20 hrs followed by 24 hrs subculturing in the medium without test compound
[26] = system: Staphylococcus epidermidis; test: Antimicrobial activity against Staphylococcus epidermidis E1 incubated in CAMHB medium for 20 hrs by two-fold microbroth dilution method; settings: E1, 20 h; in short: as §2
Streptococcus pyogenes [27] = test: Antimicrobial activity against inducibly erythromycin resistant Streptococcus pyogenes 01-968 expressing i-ermA incubated in CAMHB medium for 20 to 24 hrs by two-fold microbroth dilution method
Streptococcus pyogenes [28] = test: Bactericidal activity against inducibly erythromycin resistant Streptococcus pyogenes 01-968 expressing i-ermA assessed as reduction in colony formation incubated in CAMHB medium for 20 to 24 hrs followed by 24 hrs subculturing in the medium without test compound
Staphylococcus aureus [29] = test: Ratio of MBC to MIC for constitutively erythromycin resistant and methicillin-resistant Staphylococcus aureus PU20 expressing c-ermC

Compound | MIC (Haemophilus influenzae [1]) [µg/mL] | MIC (Moraxella catarrhalis [3]) [µg/mL] | MIC (Staphylococcus aureus [4]) [µg/mL] | MBC (Streptococcus pneumoniae [6]) [µg/mL] | Ratio (Streptococcus pneumoniae [7]) | MIC (Streptococcus pneumoniae [9]) [µg/mL] | MBC (Haemophilus influenzae [12]) [µg/mL] | Ratio (Haemophilus influenzae [13]) | Ratio (Moraxella catarrhalis [14]) | Ratio (Streptococcus pyogenes [15]) | Ratio (Streptococcus pneumoniae [16]) | MBC (Streptococcus pneumoniae [17]) [µg/mL] | MIC (Staphylococcus aureus [19]) [µg/mL] | MIC (Streptococcus pneumoniae [20]) [µg/mL] | MBC (Staphylococcus aureus [21]) [µg/mL] | MBC (Staphylococcus aureus [24]) [µg/mL] | MBC (Moraxella catarrhalis [25]) [µg/mL] | MIC (Streptococcus pyogenes [27]) [µg/mL] | MBC (Streptococcus pyogenes [28]) [µg/mL] | Ratio (Staphylococcus aureus [29]) | other results
CC[C@H]1OC(=O)[C@H](C)[C@@H](O[C@H]2C[C@@](C)(OC)[C@@H](O)[C@H](C)O2)[C@H](C)[C@@H](O[C@@H]2O[C@H](C)C[C@H](N(C)C)[C@H]2O)[C@](C)(OC)C[C@@H](C)C(=O)[C@H](C)[C@@H](O)[C@]1(C)O [CLARITHROMYCIN] | 4 (≈ 5.35 µM) | 0.031 (≈ 0.0414 µM) | 32 (≈ 42.8 µM) | 8 to 32 (≈ 10.7 to 42.8 µM) | 2 - 8 | 4 (≈ 5.35 µM) | 8 (≈ 10.7 µM) | 2 | 4 | >8 | 2 - 4 | 0.125 to 0.25 (≈ 0.167 to 0.334 µM) | > 256 | 0.06 to 0.064 (≈ 0.0802 to 0.0856 µM) | > 256 | > 256 | 0.125 (≈ 0.167 µM) | 1 to 8 (≈ 1.34 to 10.7 µM) | 8 to 64 (≈ 10.7 to 85.6 µM) | – | MIC (Streptococcus pyogenes [2]): 128 µg/mL (≈ 171 µM); MIC (Staphylococcus aureus [5]): > 256 µg/mL; Ratio (Staphylococcus aureus [8]): >8; MIC (Staphylococcus aureus [10]): 0.25 µg/mL (≈ 0.334 µM); MIC (Staphylococcus aureus [11]): > 256 µg/mL; MIC (Streptococcus pneumoniae [18]): 4 µg/mL (≈ 5.35 µM); MIC (Streptococcus pyogenes [22]): ≤ 0.032 µg/mL; MIC (Staphylococcus aureus [23]): > 256 µg/mL; MIC [26]: > 256 µg/mL
CC[C@H]1OC(=O)[C@H](C)[C@@H](OCC#Cc2ccc(-c3ccccn3)s2)[C@H](C)[C@@H](O[C@@H]2O[C@H](C)C[C@H](N(C)C)[C@H]2O)[C@](C)(OC)C[C@@H](C)/C(=N\OC)[C@H](C)[C@H]2OC(=O)O[C@@]21C | – | 4 (≈ 4.75 µM) | > 256 | 16 (≈ 19 µM) | 2 | 8 (≈ 9.5 µM) | – | – | 2 | 8 | 4 | 16 (≈ 19 µM) | 256 (≈ 304 µM) | 4 (≈ 4.75 µM) | 256 (≈ 304 µM) | > 256 | 8 (≈ 9.5 µM) | 8 (≈ 9.5 µM) | 64 (≈ 76 µM) | 1 | –
CC[C@H]1OC(=O)[C@H](C)[C@@H](OC(=O)CCNCCCCc2cccnc2)[C@H](C)[C@@H](O[C@@H]2O[C@H](C)C[C@H](N(C)C)[C@H]2O)[C@](C)(OC)C[C@@H](C)/C(=N\OC)[C@H](C)[C@H]2OC(=O)O[C@@]21C | 128 (≈ 151 µM) | – | 128 (≈ 151 µM) | 4 (≈ 4.71 µM) | 2 | 2 (≈ 2.36 µM) | 256 (≈ 302 µM) | 2 | – | 2 | 4 | 4 (≈ 4.71 µM) | 256 (≈ 302 µM) | 1 (≈ 1.18 µM) | 256 (≈ 302 µM) | > 256 | – | 64 (≈ 75.4 µM) | 128 (≈ 151 µM) | 1 | –
CC[C@H]1OC(=O)[C@H](C)[C@@H](OCC#Cc2ccc(OCc3ccccc3)cc2)[C@H](C)[C@@H](O[C@@H]2O[C@H](C)C[C@H](N(C)C)[C@H]2O)[C@](C)(OC)C[C@@H](C)/C(=N\OC)[C@H](C)[C@H]2OC(=O)O[C@@]21C | – | 8 (≈ 9.25 µM) | > 256 | 16 (≈ 18.5 µM) | 2 | 8 (≈ 9.25 µM) | – | – | 1 | 2 | 4 | 32 (≈ 37 µM) | 32 (≈ 37 µM) | 8 (≈ 9.25 µM) | 256 (≈ 296 µM) | > 256 | 8 (≈ 9.25 µM) | 4 (≈ 4.62 µM) | 8 (≈ 9.25 µM) | 8 | –
